Measured values collected from several papers.
Protocols differ between the studies behind these lines.
NT5E: 5'-nucleotidase (NT5E, Homo sapiens, UniProt P21589)
XDH: Xanthine dehydrogenase/oxidase (XDH, Bos taurus, UniProt P80457)
MAP4K5: Mitogen-activated protein kinase kinase kinase kinase 5 (MAP4K5, Homo sapiens, UniProt Q9Y4K4)
PDGFRA: Platelet-derived growth factor receptor alpha (PDGFRA, Homo sapiens, UniProt P16234)

| Compound | target | read-out | mode | method | tested at | measurement | value |
| --- | --- | --- | --- | --- | --- | --- | --- |
| Cc1cc(C)c(C#N)c(SC=CC(=O)Nc2ccon2)n1 | NT5E | enzyme activity | inhibitor |  | 10 µM | inhibition | 34% |
| O=C(NS(=O)(=O)c1ccccc1)c1cc2ccccc2n1Cc1ccc(Br)c2ccccc12 | XDH | enzyme activity | inhibitor | absorbance | 10 µM | inhibition | 20.3% |
| C1=C/COCc2cc(ccc2OCCN2CCCC2)Nc2nccc(n2)-c2cccc(c2)COC/1 | MAP4K5 | binding |  |  | 0.1 µM | remaining binding | 90% |
| COc1ccc2oc(-c3ccc4nc(N)oc4c3)c/c(=N\c3ccccc3NC(=O)CCN)c2c1 | Platelet-derived growth factor receptor alpha (PDGFRA, Homo sapiens, UniProt P16234, D842V) | enzyme activity | inhibitor |  | 1 µM | remaining activity | 91% |
| N#Cc1ccc(NC(=O)Nc2ccccc2)cc1 | PDGFRA | cell-free assay |  | competition with immobilised ligand | 25 µM | remaining binding | 92% |
| Oc1ncnc2[nH]ncc12 | XDH | enzyme activity | inhibitor |  | 250 µg/mL | inhibition | 99.3% |
| COC(=O)c1ccc(NC(=O)c2sc3nc(-c4ccccc4)cc(C(F)(F)F)c3c2N)cc1 | NT5E | enzyme activity | inhibitor | HPLC | 10 µM | inhibition | 94% |
| CC(C)(O)c1coc(S(=O)(=O)NC(=O)c2cc3ccccc3n2Cc2ccc(Br)c3ccccc23)c1 | XDH | enzyme activity | inhibitor | absorbance | 10 µM | inhibition | 1.21% |
| Cc1cc(C)c(C#N)c(SCC(=O)Nc2ccon2)n1 | NT5E | enzyme activity | inhibitor |  | 10 µM | inhibition | 3% |
| NC/C(=C\F)COc1cccc(Cn2c(=S)[nH]c(=O)c3[nH]cnc32)c1 | Lactoperoxidase (LPO, Bos taurus, UniProt P80025) | enzyme activity | inhibitor |  | 20 µM | remaining activity | 14.2% |
| Cc1cc(C)c(C#N)c(SCC(=O)Nc2cccnc2)n1 | NT5E | enzyme activity | inhibitor |  | 10 µM | inhibition | 5% |
| C#Cc1cnc(Nc2ccnc(CO)c2)nc1Nc1ccccc1S(C)(=O)=NC#N (stereo not drawn) | PDGFRA | cell-free assay |  |  | 1 µM | remaining signal | 58% |
| COCCOCCOCCNC(=O)CSc1nc(-c2ccccc2)cc(C(F)(F)F)c1C#N | NT5E | enzyme activity | inhibitor |  | 10 µM | inhibition | -20% |
| CCCCC(=O)Nc1ccc(-c2ccc3ncn(CCC)c(=O)c3c2)cn1 | MAP4K5 | binding |  | competition with immobilised ligand | 0.5 µM | remaining binding | 92% |
| CC(=O)ON=C1C=CC(=C(C#N)c2ccccc2)C=C1 | Dual specificity tyrosine-phosphorylation-regulated kinase 1A (Dyrk1a, Rattus norvegicus, UniProt Q63470) | enzyme activity | inhibitor | ADP detection | 20 µM | activity vs control | 101% |
